From PubChem BioAssay
ARNT TACC3 PPI: disruptors of human ARNT/TACC3 interaction. Q9Y6A5. AlphaScreen His-ARNT PAS-B/GST-TACC3 binding, luminescence; TACC3 fragment carries E629A point mutation. inhibition, % at 9.99 µM. 390,000 tested, 0.66% active;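 active = mean inhibition of replicates at least 50% and at least half of replicates each reaching 50%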
CAL PDZ FP-1: human CAL PDZ-peptide interaction inhibition. AID 504414. 330,000 tested, 0.02% active. inhibition, % at 20 µM. Q9HD26. purified CAL PDZ, TMR-peptide fluorescence polarization, 1 h;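 active = highest replicate inhibition of at least 40%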
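Assay system – tagged CAL PDZ protein CerCALP, purified · Timing – 1 h at RT · Compound – single point, 20 µM · Measured by – fluorescence polarization from S- and P-plane intensities, G-factor corrected · Evaluation – inhibition from polarization loss · Probe or stimulus – TMR reporter peptide T*-PRC34 · Buffer or medium – pH 7.4 phosphate-saline buffer, reducing agent, detergent, IgG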
CAL PDZ FP-2: blocks peptide binding to the human CAL PDZ domain. 300,000 tested, 0.92% active. purified CAL PDZ, TMR-peptide fluorescence polarization, 1 h. inhibition, % at 24.9 µM. Q9HD26;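 active = mean inhibition of at least 30% with at least half of replicates also reaching 30%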
Numbers stand for hits; - = inactive; . = no result shown; + = active, no number; ! = not confirmed by another sample. Hits are enriched below; roughly 1.2% of the tested compounds scored in any of these assays.

SMILES	ARNT TACC3 PPI	CAL PDZ FP-1	CAL PDZ FP-2
Cc1ccc(NC(=O)c2cccs2)cc1NC(=O)c1cccnc1	-	-	105
CC(C)NC(=O)N(C)C[C@@H]1Oc2ccc(NC(=O)CCCN(C)C)cc2C(=O)N([C@H](C)CO)C[C@@H]1C	-	.	.
C[C@@H]1CCCCO[C@@H](CN(C)C(=O)Nc2ccc(F)cc2)[C@@H](C)CN([C@H](C)CO)C(=O)c2cc(NC(=O)Nc3cccc4ccccc34)ccc2O1	-	.	.
O=C(Nc1cccc(F)c1)N1CCN(C/C=C/c2ccccc2)CC1	-	-	38.9
COc1ccc(NC(=O)C2CCC(N3C(=O)C4C5C=CC(C5)C4C3=O)CC2)cc1 (stereo not drawn)	.	-	-
Cc1ccc(C(=O)NC(=S)NNC(=O)CCN2CCOCC2)cc1	40	-	-
Cc1ccc(NC(=O)C(SCC(=O)O)c2ccccc2)cc1C (stereo not drawn)	-	-	69
COc1ccc(CN2CC(=O)N(c3ccccc3OC)C2=S)cc1OC	.	-	-
Cc1c(C(=O)N2CCOCC2)c(S(=O)(=O)Nc2cccc(F)c2)c(C)n1C	-	-	-
O=C(O)Cc1sc(N/N=C\c2ccccc2)nc1-c1ccccc1	-	-	-
O=C(Nc1ccccc1)c1ccc(CN2CCc3ccccc3C2)cc1	-	-	-
Nc1nnc(SCC(=O)Nc2nccs2)s1	-	-	.
Cc1cc(C)n(CC(O)CN(c2ccccc2)S(=O)(=O)c2ccccc2)n1 (stereo not drawn)	-	-	.
COc1ccc(NC(=O)N(C)C[C@@H]2OCCCC[C@@H](C)Oc3ccc(NC(=O)CCC(F)(F)F)cc3C(=O)N([C@H](C)CO)C[C@@H]2C)cc1	-	.	.
C[C@H](CO)N1C[C@H](C)[C@H](CN(C)C(=O)Nc2cccc3ccccc23)OCCCC[C@H](C)Oc2ccc(NC(=O)c3ccncc3)cc2C1=O	-	.	.
Cn1ncc2c(=O)[nH]c(N)nc21	-	-	-
COc1ccc(S(=O)(=O)N(C)C[C@@H]2OCc3ccccc3-c3ccccc3C(=O)N([C@H](C)CO)C[C@H]2C)cc1	-	.	.
C/C(=N\NC(=O)CNc1cccc2ccccc12)c1ccccc1	-	-	31
COc1cc(-c2cc(C(=O)Nc3nc4ccccc4s3)c3ccccc3n2)cc(OC)c1OC	-	-	87.0
COc1ccc(CCNC(=O)CSCC(=O)Nc2ccccc2)cc1OC	-	-	-
O=C(C[C@H]1C=C[C@@H](NC(=O)Nc2cc(F)ccc2F)[C@H](CO)O1)NCc1ccc2c(c1)OCO2	-	.	.
C[C@H]1CCCCO[C@H](CN(C)Cc2ccc3c(c2)OCO3)[C@@H](C)CN([C@@H](C)CO)C(=O)c2cc(NC(=O)Cc3ccccc3)ccc2O1	-	.	.
CC(C)C(=O)Nc1ccc2c(c1)C(=O)N(C)[C@@H]1CC[C@H](CC(=O)N[C@@H](C)c3ccccc3)O[C@H]1CO2	-	.	.
Cc1ccc(C(=O)N/N=C/c2ccc(-c3ccccc3[N+](=O)[O-])o2)cn1	26.9	-	-
COc1ccc(NC(=O)CC(CC(=O)O)c2cc(OC)c(OC)c(OC)c2)cc1 (stereo not drawn)	-	-	59.4
SMILES	ARNT TACC3 PPI	CAL PDZ FP-1	CAL PDZ FP-2
CCOC(=O)C1(C)Oc2ccccc2C(C(=O)OC)=C1C(=O)OC (stereo not drawn)	-	-	+
N#Cc1ccc(Oc2cccc3cccnc23)c([N+](=O)[O-])c1	-	.	-
C[C@@H]1CN([C@H](C)CO)C(=O)c2cc(NC(=O)Nc3ccc4c(c3)OCO4)ccc2O[C@@H](C)CCCCO[C@H]1CN(C)S(=O)(=O)c1cn(C)cn1	-	.	.
O=C(Nc1ccc(NC(=O)c2cccs2)cc1)c1cccnc1	-	-	-
Oc1ccccc1/C=N/Nc1nn[nH]n1	72	-	-
CN1C(=O)c2cc(NS(C)(=O)=O)ccc2OC[C@H]2O[C@H](CC(=O)NC3CCCCC3)CC[C@H]21	-	.	.
Cc1ccc(NC(=O)CN2CCCC2c2cccn2C)c(Br)c1 (stereo not drawn)	-	-	39
CNC[C@@H]1OCCCC[C@@H](C)Oc2ccc(NC(=O)Cc3ccccc3)cc2C(=O)N([C@H](C)CO)C[C@@H]1C	-	.	.
Cc1ccc(OCCC(=O)N(CC(=O)Nc2ccccc2C(F)(F)F)Cc2ccco2)cc1	-	-	40.0
Cc1cc(NC(=O)CSc2nnc(-c3ccc(O)cc3)o2)no1	46.8	-	-
COc1ccc(NC(=O)N(C)C[C@@H]2OCCCC[C@@H](C)Oc3ccc(NC(=O)Nc4c(C)noc4C)cc3C(=O)N([C@H](C)CO)C[C@@H]2C)cc1	-	.	.
CCCCN(C)CCNC(=O)c1cc2c(-c3ccccc3F)nn(C)c2s1	-	-	43
Cc1[nH][nH]c(=O)c1C(c1ccc(N(C)C)c(Br)c1)c1c(C)[nH][nH]c1=O	-	-	-
C[C@@H]1CN([C@H](C)CO)C(=O)Cc2cc(NS(=O)(=O)c3ccc(F)cc3)ccc2O[C@@H]1CN(C)Cc1ccc(C(=O)O)cc1	-	.	.
O=C(Nc1cccc(C(=O)N2CCOCC2)c1)c1ccccc1	-	-	-
